Results from ChEMBL document CHEMBL4396890, “Synthesis, Biological Evaluation, Structure-Activity Relationship, and Mechanism of Action Studies of Quinoline-Metronidazole Derivatives Against Experimental Visceral Leishmaniasis” (J Med Chem, 2019).
Calls of active or inactive are those of the source. The calls are words filed in the database; no cut-off is given here.

Legend:
[1] = system: Leishmania donovani; assay: Antileishmanial activity against Leishmania donovani MHOM/IN/80/Dd8 promastigotes infected in ip dosed BALB/c mouse assessed as reduction in parasite load in liver administered once daily for 5 days measured 7 days post dose by giemsa staining-based assay; format: functional, organism-based
Method in brief: (§1)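 Hamster-passaged strain was transformed to promastigotes. Stationary-phase cells (2 × 10^7 in 0.2 mL PBS) were injected into the tail vein of BALB/c mice. From day 15 post-infection, mice received compound ip in 8% DMSO in PBS for 5 consecutive days, 5 mice per group. Mice were killed day 7 post-treatment. Liver and spleen burden was read from Giemsa-stained stamp smears as LDU.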

[2] = system: Leishmania donovani; assay: Antileishmanial activity against Leishmania donovani MHOM/IN/80/Dd8 promastigotes infected in ip dosed BALB/c mouse assessed as reduction in parasite load in spleen administered once daily for 5 days measured 7 days post dose by giemsa staining-based assay; format: functional, organism-based; method in brief: as §1
[3] = system: Leishmania donovani; assay: Antileishmanial activity against Leishmania donovani MHOM/IN/80/Dd8 amastigotes harboring luciferase reporter gene infected in mouse J774 cells at 100 uM by Giemsa staining-based microscopic assay; format: functional, organism-based
Method in brief: (§2)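 Infection of J774 macrophages with L. donovani Dd8 promastigotes at a 1:8 cell:parasite ratio. Compounds were diluted 2-fold in RPMI over 3.125–100 μM final and applied for 48 h. Amastigote inhibition was read by luciferase (RLU) or by Giemsa count of amastigotes per 100 macrophages. IC50 was from dose–response; n = 3 independent experiments done in replicate.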

[4] = system: Leishmania donovani; assay: Antileishmanial activity against Leishmania donovani MHOM/IN/80/Dd8 promastigotes harboring luciferase reporter gene at 100 uM after 48 hrs by MTT assay; format: functional, organism-based
Method in brief: (§3)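 Luciferase-expressing L. donovani Dd8 promastigotes were grown at 24 °C in M199 with 10% heat-inactivated FBS and G418 20 μg/mL. They were exposed to a range of concentrations for 48 h, and viability was read by MTT absorbance as percent of untreated control. IC50 was from dose–response; n = 3 independent experiments done in replicate.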

[5] = system: Leishmania donovani; assay: Antileishmanial activity against Leishmania donovani MHOM/IN/80/Dd8 promastigotes harboring luciferase reporter gene at 100 uM after 48 hrs by Steady-Glo luminescence assay; format: functional, organism-based
Method in brief: (§4)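 Luciferase-expressing L. donovani Dd8 promastigotes were grown at 24 °C in M199 with 10% heat-inactivated FBS and G418 20 μg/mL. They were treated at varied concentrations for 24 and 48 h, and inhibition was read as relative luminescence units versus untreated control. IC50 was from dose–response; screening values are mean ± SD of at least three experiments in duplicate.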

[6] = system: Leishmania donovani; assay: Antileishmanial activity against Leishmania donovani MHOM/IN/80/Dd8 promastigotes harboring luciferase reporter gene at 50 uM after 48 hrs by Steady-Glo luminescence assay relative to control; format: functional; conditions: MHOM/IN/80/Dd8, 48 h; method in brief: as §4
[7] = system: Leishmania donovani; assay: Antileishmanial activity against Leishmania donovani MHOM/IN/80/Dd8 promastigotes harboring luciferase reporter gene at 25 uM after 48 hrs by Steady-Glo luminescence assay relative to control; format: functional; conditions: MHOM/IN/80/Dd8, 48 h; method in brief: as §4
[8] = system: Leishmania donovani; assay: Antileishmanial activity against Leishmania donovani MHOM/IN/80/Dd8 amastigotes harboring luciferase reporter gene infected in mouse J774 cells at 50 uM after 48 hrs by Steady-Glo luminescence assay relative to control; format: functional; conditions: MHOM/IN/80/Dd8, J774, 48 h; method in brief: as §2
[9] = system: Leishmania donovani; assay: Antileishmanial activity against Leishmania donovani MHOM/IN/80/Dd8 amastigotes harboring luciferase reporter gene infected in mouse J774 cells at 25 uM after 48 hrs by Steady-Glo luminescence assay relative to control; format: functional; conditions: MHOM/IN/80/Dd8, J774, 48 h; method in brief: as §2
[10] = system: Leishmania donovani; assay: Antileishmanial activity against Leishmania donovani MHOM/IN/80/Dd8 amastigotes harboring luciferase reporter gene infected in mouse J774 cells after 48 hrs by Steady-Glo luminescence assay; format: functional, organism-based; conditions: for IC50: MHOM/IN/80/Dd8, J774, 48 h; method in brief: as §2
[11] = system: Leishmania donovani; assay: Antileishmanial activity against Leishmania donovani MHOM/IN/80/Dd8 amastigotes harboring luciferase reporter gene infected in mouse J774 cells after 48 hrs by Giemsa staining-based microscopic assay; format: functional, organism-based; conditions: for IC50: MHOM/IN/80/Dd8, J774, 48 h; method in brief: as §2
[12] = system: Leishmania donovani; assay: Antileishmanial activity against Leishmania donovani MHOM/IN/80/Dd8 amastigotes harboring luciferase reporter gene infected in mouse J774 cells by Giemsa staining-based microscopic assay; format: functional, organism-based; conditions: TDE = time-dependent effect; method in brief: as §2
[13] = system: Leishmania donovani; assay: Antileishmanial activity against Leishmania donovani MHOM/IN/80/Dd8 promastigotes harboring luciferase reporter gene after 48 hrs by MTT assay relative to control; format: functional; method in brief: as §3
[14] = system: Leishmania donovani; assay: Antileishmanial activity against Leishmania donovani MHOM/IN/80/Dd8 promastigotes harboring luciferase reporter gene after 48 hrs by Steady-Glo luminescence assay relative to control; format: functional; method in brief: as §4
[15] = Cytotoxicity against mouse J774 cells assessed as cell viability up to 50 uM measured after 48 hrs by MTT assay relative to control; format: cell-based; conditions: read-out: Activity
Method in brief: (§5)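 Vero cells and J774 macrophages were exposed to 12.5−400 μM compound for 48 h. Viability was read by MTT. CC50 was derived from the curve. Mean ± SD, n = 3 experiments in replicate.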

[16] = Cytotoxicity against African green monkey Vero cells assessed as cell viability up to 100 uM measured after 48 hrs by MTT assay relative to control; format: cell-based; conditions: chlorocebus sabaeus, read-out: Activity; method in brief: as §5
[17] = Stability in rat plasma assessed as parent compound remaining at 10 ug/ml measured after 2 hrs by UPLC analysis; format: ADME, cell-free; conditions: read-out: Stability
[18] = Stability in rat liver microsomes assessed as parent compound remaining at 10 ug/ml preincubated for 5 mins followed by NADPH addition measured after 60 mins by UPLC analysis; format: ADME, Microsome; conditions: read-out: Stability
Method in brief: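 Compound incubated with rat liver microsomes and the percentage remaining was followed over time up to 60 min. In vitro half-life and related parameters were derived from a plot of the natural log of percent remaining against incubation time.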

[19] = Half life in rat liver microsomes at 10 ug/ml preincubated for 5 mins followed by NADPH addition measured after 60 mins by UPLC analysis; format: ADME, Microsome
Method in brief: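 Compound was incubated with rat liver microsomes, sampling % remaining up to 60 min. In vitro half-life and related parameters came from a plot of ln(% remaining) versus incubation time.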

[20] = system: Leishmania donovani; assay: Antileishmanial activity against Leishmania donovani MHOM/IN/80/Dd8 promastigotes infected in BALB/c mouse assessed as reduction in parasite load in spleen at 50 mg/kg, ip administered once daily for 5 days measured 7 days post dose by giemsa staining-based assay relative to control; format: functional; set-up: scale not given: the % may be the effect or the level left; method in brief: as §1
[21] = system: Leishmania donovani; assay: Antileishmanial activity against Leishmania donovani MHOM/IN/80/Dd8 promastigotes infected in BALB/c mouse assessed as reduction in parasite load in liver at 50 mg/kg, ip administered once daily for 5 days measured 7 days post dose by giemsa staining-based assay relative to control; format: functional; set-up: scale not given: the % may be the effect or the level left; method in brief: as §1
[22] = system: Leishmania donovani; assay: Antileishmanial activity against Leishmania donovani MHOM/IN/80/Dd8 promastigotes infected in BALB/c mouse assessed as reduction in parasite load in spleen at 200 mg/kg, ip administered once daily for 5 days measured 7 days post dose by giemsa staining-based assay relative to control; format: functional; set-up: scale not given: the % may be the effect or the level left; method in brief: as §1
[23] = Toxicity in BALB/c mouse infected with Leishmania donovani MHOM/IN/80/Dd8 promastigotes assessed as death at 12.5 to 200 mg/kg, ip administered once daily for 5 days measured up to 7 days post dose; format: organism-based; conditions: in vivo
Method in brief: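 BALB/c mice (20 ± 2 g) were infected by tail-vein injection of 2 × 10^7 stationary-phase promastigotes. At day 15 they received ip doses in 8% DMSO/PBS for 5 consecutive days and were killed at day 7 post-treatment. Survival, general health and body weight were monitored; 5 mice per group.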

Row | Compound | Activity [1] | Activity [2] | inhibition [3] | inhibition [4] | inhibition [5] | inhibition at 50 µM [6] | inhibition at 25 µM [7] | inhibition at 50 µM [8] | inhibition at 25 µM [9] | inhibition [10] | IC50 [10] | inhibition [11] | IC50 [11] | inhibition [12] | Imax [13] | Imax [14] | viability at 48 h [15] | viability at 48 h [16] | remaining at 2 h, 10 ug/ml [17] | remaining at 1 h, 10 ug/ml [18] | further results
1 | Cc1cc(-c2cccc(OCCn3c([N+](=O)[O-])cnc3C)c2)nc2ccccc12 | Dose-dependent effect | Dose-dependent effect | Active | Active | Active | 94.7% | 77.8% | 93.2 to 96% | 75.2% | Dose-dependent effect | 9.81 µM | Dose-dependent effect | 9.09 µM | Tde | >93% | >93% | > 92% | > 86% | 68.2% | 72.8% | half-life at 10 ug/ml [19]: 2.18 h; Activity [20]: >50%; Activity [21]: >50%; Activity [22]: 54.14%; Activity [23]: Non-Toxic
2 | Cc1cc(-c2ccc(OCCn3c([N+](=O)[O-])cnc3C)cc2)nc2ccccc12 | Dose-dependent effect | Dose-dependent effect | Active | Active | Active | 94.4% | 85.8% | 93.8 to 96% | 83.2% | Dose-dependent effect | 3.75 µM | Dose-dependent effect | 4.06 µM | Tde | >93% | >93% | > 92% | > 86% | 88.5% | 76% | half-life at 10 ug/ml [19]: 2.5 h; Activity [20]: >80.3%; Activity [21]: >82.3%; Activity [22]: 82.2%; Activity [23]: Non-Toxic
